Data from ChEMBL document CHEMBL3352345, “Design, synthesis and biological evaluation of novel thieno[3,2-d]pyrimidine derivatives containing diaryl urea moiety as potent antitumor agents” (Eur J Med Chem, 2014).

How the values were obtained:
[1] = molecular target: Serine/threonine-protein kinase B-raf (Homo sapiens, UniProt P15056); test: Inhibition of B-Raf (unknown origin) using poly (Glu, Tyr) 4:1 substrate incubated for 30 mins by HTRF assay
[2] = molecular target: RAF proto-oncogene serine/threonine-protein kinase (Homo sapiens, UniProt P04049); test: Inhibition of C-Raf (unknown origin) using poly (Glu, Tyr) 4:1 substrate incubated for 30 mins by HTRF assay
Summary of the method: (§1)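 Compounds in 1% DMSO, blank DMSO as negative control. Reaction started with purified tyrosine kinase, 30 min at 25 °C, stopped with Streptavidin-XL665 and Tk antibody cryptate; read at […] and 615 nm.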

HT-29 [3] = test: Cytotoxicity against human HT-29 cells after 72 hrs by MTT assay; assay type: functional, cell-based; settings: HT-29, 72 h
Summary of the method: (§2)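 Cells suspended in MEM medium, plated and incubated 24 h at 37 °C in 5% CO₂, then exposed to compounds at indicated final concentrations for 72 h. IC₅₀ from averages of three determinations, relative to DMSO vehicle control.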

[4] = molecular target: Serine/threonine-protein kinase mTOR (Homo sapiens, UniProt P42345); test: Inhibition of mTOR (unknown origin) using poly (Glu, Tyr) 4:1 substrate incubated for 30 mins by HTRF assay; summary of the method: as §1
[5] = molecular target: Epidermal growth factor receptor (Homo sapiens, UniProt P00533); test: Inhibition of EGFR (unknown origin) using poly (Glu, Tyr) 4:1 substrate incubated for 30 mins by HTRF assay
Epidermal growth factor receptor, sequence (P00533 whole entry): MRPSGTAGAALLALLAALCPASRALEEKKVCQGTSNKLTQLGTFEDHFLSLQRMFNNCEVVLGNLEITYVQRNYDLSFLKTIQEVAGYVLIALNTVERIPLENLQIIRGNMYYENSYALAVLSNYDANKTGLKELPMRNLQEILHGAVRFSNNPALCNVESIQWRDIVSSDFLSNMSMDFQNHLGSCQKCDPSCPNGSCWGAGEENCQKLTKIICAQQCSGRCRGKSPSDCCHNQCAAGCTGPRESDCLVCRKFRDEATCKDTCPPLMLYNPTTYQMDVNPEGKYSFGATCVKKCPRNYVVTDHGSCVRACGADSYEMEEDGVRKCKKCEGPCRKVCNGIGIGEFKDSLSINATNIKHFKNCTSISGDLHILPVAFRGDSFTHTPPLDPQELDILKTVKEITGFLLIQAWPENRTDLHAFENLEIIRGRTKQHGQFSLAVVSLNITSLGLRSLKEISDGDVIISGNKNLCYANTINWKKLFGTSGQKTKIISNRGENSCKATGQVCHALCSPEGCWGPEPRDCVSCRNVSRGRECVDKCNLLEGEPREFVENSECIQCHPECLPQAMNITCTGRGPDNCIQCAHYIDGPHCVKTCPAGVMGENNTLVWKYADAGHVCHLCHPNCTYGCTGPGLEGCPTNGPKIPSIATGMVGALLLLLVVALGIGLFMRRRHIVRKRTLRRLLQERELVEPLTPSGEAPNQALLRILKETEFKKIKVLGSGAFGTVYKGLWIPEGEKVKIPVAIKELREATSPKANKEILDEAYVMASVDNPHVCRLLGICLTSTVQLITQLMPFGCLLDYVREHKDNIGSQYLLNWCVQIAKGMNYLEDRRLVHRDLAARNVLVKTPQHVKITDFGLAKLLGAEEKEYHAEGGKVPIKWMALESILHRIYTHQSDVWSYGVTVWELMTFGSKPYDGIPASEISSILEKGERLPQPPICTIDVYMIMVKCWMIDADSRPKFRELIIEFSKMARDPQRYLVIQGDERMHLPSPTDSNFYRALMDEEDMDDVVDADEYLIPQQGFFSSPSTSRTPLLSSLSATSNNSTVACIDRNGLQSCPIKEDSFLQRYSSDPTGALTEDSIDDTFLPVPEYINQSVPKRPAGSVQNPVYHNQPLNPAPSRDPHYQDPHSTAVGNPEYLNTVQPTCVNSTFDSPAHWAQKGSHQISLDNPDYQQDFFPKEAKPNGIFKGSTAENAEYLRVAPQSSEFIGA

HT-29 [6] = test: Induction of apoptosis in human HT-29 cells assessed as increase in PARP cleavage pre-treated for 48 hrs by Western blot method; assay type: functional, cell-based
Summary of the method: (§3)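 HT-29 cells (about 1 × 10⁷) treated 48 h with vehicle or 1 or 5 µM compound; lysates prepared with lysis buffer plus protease inhibitor cocktail and sonicated. Equal total protein run on 10% SDS-PAGE, transferred to PVDF, probed with primary and HRP secondary antibodies. Cleaved PARP to β-actin ratio expressed relative to control.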

[7] = molecular target: Platelet-derived growth factor receptor beta (Homo sapiens, UniProt P09619); test: Inhibition of PDGFRbeta (unknown origin) using poly (Glu, Tyr) 4:1 substrate incubated for 30 mins by HTRF assay; summary of the method: as §1
Platelet-derived growth factor receptor beta, sequence (P09619 whole entry): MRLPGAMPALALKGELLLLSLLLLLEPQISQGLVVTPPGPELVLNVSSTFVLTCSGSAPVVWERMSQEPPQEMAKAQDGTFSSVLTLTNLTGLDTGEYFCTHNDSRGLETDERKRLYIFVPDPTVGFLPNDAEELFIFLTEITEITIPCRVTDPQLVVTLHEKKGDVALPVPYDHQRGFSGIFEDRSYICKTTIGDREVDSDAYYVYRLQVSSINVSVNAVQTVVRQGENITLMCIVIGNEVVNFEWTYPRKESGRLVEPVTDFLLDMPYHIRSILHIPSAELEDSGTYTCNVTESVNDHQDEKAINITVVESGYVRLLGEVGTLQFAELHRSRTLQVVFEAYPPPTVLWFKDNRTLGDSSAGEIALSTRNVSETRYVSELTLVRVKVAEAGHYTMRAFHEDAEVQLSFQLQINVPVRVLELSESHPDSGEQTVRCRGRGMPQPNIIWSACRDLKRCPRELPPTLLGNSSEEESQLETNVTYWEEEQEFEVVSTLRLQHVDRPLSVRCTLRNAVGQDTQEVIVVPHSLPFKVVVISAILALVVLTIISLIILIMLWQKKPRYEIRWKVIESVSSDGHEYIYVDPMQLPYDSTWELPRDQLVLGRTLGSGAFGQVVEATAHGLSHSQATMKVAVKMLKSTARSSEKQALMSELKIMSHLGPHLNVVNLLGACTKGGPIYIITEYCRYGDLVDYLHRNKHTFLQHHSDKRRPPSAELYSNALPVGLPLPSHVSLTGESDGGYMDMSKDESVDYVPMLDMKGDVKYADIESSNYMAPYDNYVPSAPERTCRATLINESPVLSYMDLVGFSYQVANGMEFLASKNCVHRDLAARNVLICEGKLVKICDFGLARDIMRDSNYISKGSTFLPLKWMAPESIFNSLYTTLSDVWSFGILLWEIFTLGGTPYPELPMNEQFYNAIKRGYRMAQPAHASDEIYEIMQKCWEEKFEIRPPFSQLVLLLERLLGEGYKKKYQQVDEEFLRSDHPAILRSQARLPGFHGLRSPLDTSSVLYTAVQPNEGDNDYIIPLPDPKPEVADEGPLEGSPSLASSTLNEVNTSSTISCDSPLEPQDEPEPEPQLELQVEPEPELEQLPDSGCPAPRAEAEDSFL

[8] = Cytotoxicity against human MKN45 cells after 72 hrs by MTT assay; assay type: functional, cell-based; settings: MKN-45, 72 h; summary of the method: as §2
HT-29 [9] = test: Induction of apoptosis in human HT-29 cells assessed as increase in PARP cleavage at 5 uM pre-treated for 48 hrs by Western blot method relative to beta-actin expression; assay type: functional; summary of the method: as §3
[10] = molecular target: Phosphatidylinositol 4,5-bisphosphate 3-kinase catalytic subunit alpha isoform (Homo sapiens, UniProt P42336); test: Inhibition of PI3Kalpha (unknown origin) using poly (Glu, Tyr) 4:1 substrate incubated for 30 mins by HTRF assay
Phosphatidylinositol 4,5-bisphosphate 3-kinase catalytic subunit alpha isoform, sequence (P42336 whole entry, canonical isoform): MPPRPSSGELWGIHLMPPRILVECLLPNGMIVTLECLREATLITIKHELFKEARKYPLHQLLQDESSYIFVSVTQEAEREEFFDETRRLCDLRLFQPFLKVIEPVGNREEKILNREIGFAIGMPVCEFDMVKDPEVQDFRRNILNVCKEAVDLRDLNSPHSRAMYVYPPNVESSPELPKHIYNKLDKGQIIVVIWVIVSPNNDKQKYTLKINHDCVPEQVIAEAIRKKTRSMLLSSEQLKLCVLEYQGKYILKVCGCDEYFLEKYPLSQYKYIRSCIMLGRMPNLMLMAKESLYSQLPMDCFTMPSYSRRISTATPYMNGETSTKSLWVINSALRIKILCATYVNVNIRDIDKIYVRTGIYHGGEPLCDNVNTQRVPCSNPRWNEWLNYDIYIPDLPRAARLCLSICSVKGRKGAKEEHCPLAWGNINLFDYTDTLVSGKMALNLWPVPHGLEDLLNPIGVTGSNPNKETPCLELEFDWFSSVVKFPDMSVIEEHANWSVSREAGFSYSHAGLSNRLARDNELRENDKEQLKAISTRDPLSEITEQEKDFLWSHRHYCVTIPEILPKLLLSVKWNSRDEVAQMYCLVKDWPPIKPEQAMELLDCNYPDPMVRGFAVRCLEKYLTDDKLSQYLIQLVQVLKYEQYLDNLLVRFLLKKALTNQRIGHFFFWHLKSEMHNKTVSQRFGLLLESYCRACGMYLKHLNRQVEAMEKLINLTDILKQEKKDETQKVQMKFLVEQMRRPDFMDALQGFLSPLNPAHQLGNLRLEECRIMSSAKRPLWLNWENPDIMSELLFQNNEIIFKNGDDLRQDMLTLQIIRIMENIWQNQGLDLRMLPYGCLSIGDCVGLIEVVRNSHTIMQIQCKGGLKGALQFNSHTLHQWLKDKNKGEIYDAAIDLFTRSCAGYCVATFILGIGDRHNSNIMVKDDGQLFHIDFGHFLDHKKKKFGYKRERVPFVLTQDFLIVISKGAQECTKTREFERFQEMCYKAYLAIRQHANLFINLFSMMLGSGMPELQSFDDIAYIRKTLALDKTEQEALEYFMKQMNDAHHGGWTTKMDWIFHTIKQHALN

[11] = molecular target: Vascular endothelial growth factor receptor (Homo sapiens, UniProt P17948+P35916+P35968); test: Inhibition of VEGFR (unknown origin) using poly (Glu, Tyr) 4:1 substrate incubated for 30 mins by HTRF assay; assay type: protein assay
[12] = molecular target: Mast/stem cell growth factor receptor Kit (Homo sapiens, UniProt P10721); test: Inhibition of KIT (unknown origin) using poly (Glu, Tyr) 4:1 substrate incubated for 30 mins by HTRF assay; summary of the method: as §1
MDA-MB-231 = test: Cytotoxicity against human MDA-MB-231 cells after 72 hrs by MTT assay; assay type: functional, cell-based; settings: MDA-MB-231, 72 h; summary of the method: as §2
HT-29 [13] = test: Induction of apoptosis in human HT-29 cells assessed as increase in PARP cleavage at 1 uM pre-treated for 48 hrs by Western blot method relative to beta-actin expression; assay type: functional; summary of the method: as §3
[14] = Cytotoxicity against human H460 cells after 72 hrs by MTT assay; assay type: functional, cell-based; settings: NCI-H460, 72 h; summary of the method: as §2
[15] = molecular target: T1, Receptor-type tyrosine-protein kinase FLT3 (Homo sapiens, UniProt P36888); test: Inhibition of FLT3 (unknown origin) using poly (Glu, Tyr) 4:1 substrate incubated for 30 mins by HTRF assay; summary of the method: as §1
T1 sequence (P36888 whole entry): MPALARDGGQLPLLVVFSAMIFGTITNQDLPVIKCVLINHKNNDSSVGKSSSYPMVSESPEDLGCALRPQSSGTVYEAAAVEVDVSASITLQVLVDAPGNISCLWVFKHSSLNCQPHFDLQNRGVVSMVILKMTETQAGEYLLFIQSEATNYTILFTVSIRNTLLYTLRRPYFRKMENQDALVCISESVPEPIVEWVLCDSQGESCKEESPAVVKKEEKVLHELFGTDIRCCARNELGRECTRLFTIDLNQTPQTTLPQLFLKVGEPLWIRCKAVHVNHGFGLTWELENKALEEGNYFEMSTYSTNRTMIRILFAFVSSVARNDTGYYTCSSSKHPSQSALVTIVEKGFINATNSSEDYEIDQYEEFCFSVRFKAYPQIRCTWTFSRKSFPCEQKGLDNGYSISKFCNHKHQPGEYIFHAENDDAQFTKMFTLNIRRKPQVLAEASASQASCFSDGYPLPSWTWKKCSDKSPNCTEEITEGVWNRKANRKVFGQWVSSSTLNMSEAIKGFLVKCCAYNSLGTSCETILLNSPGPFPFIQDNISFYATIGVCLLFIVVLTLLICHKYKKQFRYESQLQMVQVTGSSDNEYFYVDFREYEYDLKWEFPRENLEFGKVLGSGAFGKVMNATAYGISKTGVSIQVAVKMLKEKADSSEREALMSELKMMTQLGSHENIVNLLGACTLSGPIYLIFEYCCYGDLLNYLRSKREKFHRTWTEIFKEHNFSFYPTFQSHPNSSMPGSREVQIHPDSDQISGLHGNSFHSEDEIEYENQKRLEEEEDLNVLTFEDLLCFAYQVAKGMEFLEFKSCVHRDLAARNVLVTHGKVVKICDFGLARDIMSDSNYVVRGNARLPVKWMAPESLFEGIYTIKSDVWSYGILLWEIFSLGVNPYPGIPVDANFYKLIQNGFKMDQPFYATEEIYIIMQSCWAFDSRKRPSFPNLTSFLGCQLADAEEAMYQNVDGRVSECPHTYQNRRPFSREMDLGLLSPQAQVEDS

[16] = molecular target: Vascular endothelial growth factor receptor 2 (Homo sapiens, UniProt P35968); test: Inhibition of KDR (unknown origin) using poly (Glu, Tyr) 4:1 substrate incubated for 30 mins by HTRF assay
Vascular endothelial growth factor receptor 2, sequence (P35968 whole entry): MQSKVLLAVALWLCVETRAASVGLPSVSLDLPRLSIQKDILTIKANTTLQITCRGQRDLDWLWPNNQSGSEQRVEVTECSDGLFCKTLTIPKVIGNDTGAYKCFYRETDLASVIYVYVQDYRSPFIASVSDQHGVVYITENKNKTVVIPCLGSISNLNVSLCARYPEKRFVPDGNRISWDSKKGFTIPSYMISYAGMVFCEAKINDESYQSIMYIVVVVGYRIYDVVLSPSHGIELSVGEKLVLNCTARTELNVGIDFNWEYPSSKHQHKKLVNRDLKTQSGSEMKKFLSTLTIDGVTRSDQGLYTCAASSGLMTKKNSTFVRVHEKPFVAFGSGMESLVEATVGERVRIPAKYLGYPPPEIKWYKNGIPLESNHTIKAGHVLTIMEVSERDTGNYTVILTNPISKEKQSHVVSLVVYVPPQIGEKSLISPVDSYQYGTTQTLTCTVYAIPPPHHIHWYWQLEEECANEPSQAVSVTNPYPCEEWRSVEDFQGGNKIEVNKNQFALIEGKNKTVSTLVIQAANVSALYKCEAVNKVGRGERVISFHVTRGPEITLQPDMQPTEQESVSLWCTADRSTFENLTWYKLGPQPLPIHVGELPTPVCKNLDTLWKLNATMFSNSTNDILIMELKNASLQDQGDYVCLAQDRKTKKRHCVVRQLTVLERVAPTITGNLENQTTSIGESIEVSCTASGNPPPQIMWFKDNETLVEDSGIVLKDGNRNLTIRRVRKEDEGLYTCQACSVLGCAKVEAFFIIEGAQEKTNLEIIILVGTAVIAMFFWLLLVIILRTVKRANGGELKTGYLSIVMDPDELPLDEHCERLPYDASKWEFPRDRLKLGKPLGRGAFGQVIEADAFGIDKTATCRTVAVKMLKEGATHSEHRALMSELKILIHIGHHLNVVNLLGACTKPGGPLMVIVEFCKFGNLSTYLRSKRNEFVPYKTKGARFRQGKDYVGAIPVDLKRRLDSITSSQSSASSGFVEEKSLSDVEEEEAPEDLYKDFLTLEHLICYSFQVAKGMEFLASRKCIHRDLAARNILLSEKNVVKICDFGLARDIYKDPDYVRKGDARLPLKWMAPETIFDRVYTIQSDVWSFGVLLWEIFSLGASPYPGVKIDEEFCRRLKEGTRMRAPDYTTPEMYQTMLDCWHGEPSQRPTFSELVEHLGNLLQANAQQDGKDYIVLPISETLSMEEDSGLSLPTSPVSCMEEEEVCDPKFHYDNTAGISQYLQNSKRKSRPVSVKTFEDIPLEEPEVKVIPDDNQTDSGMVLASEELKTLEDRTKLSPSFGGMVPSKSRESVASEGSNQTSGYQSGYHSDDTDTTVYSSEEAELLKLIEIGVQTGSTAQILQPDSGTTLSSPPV

SMILES: CCN(CC)CCCNc1nc(-c2ccc(NC(=O)Nc3ccc(Cl)cc3)cc2)nc2ccsc12
- IC50 [1]: > 10000 nM
- IC50 [2]: > 10000 nM
- IC50 (HT-29 [3]): 58 nM
- IC50 [4]: > 10000 nM
- IC50 [5]: > 10000 nM
- Activity (HT-29 [6]): Dose-dependent effect
- IC50 [7]: 5800 nM
- IC50 [8]: 180 nM
- fold change (FC) (HT-29 [9]): 3.5
- IC50 [10]: 130 nM
- IC50 [11]: > 10000 nM
- IC50 [12]: 6100 nM
- IC50 (MDA-MB-231): 230 nM
- fold change (FC) (HT-29 [13]): 2.5
- IC50 [14]: 81 nM
- IC50 [15]: 1000 nM
- IC50 [16]: > 10000 nM
